From article PMC4828309 (European journal of immunology, 2016)
Entries after “also recorded” stand apart in the source; their conditions may differ. Blank lines part the entries; values can stand above or below the molecule they belong to. No end group written: not given here.

Key:
[1] = tested on: DQ2 with Gly at position 53; details: ref [22]; cited from earlier work
DQ8 βT89G = assay: Cell surface CLIP by flow cytometry, 293T cells expressing DQ8 βT89G mutant; assay type: cell-based, human; details: 293T + Ii, with vs without DM; βT89G disrupts one H-bond; CLIP/DQ ratio
DQ alleles in T2 cells = assay type: cell-based, human; details: T2 lymphoblastoid cells, absence or presence of HLA-DM, flow cytometry
How it was run: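 Human B-cell hybrid T2 line (endogenous Ii, MHC class II region deleted) expressing each DQ allele with or without HLA-DM. Cells surface-stained with PerCP-Cy5.5 anti-CLIP (Cer.CLIP1) and biotinylated anti-DQ (SPVL3) detected by streptavidin-APC or -PE-Cy7, alongside isotype-matched controls. Analysed by flow cytometry.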

sDQ6 = assay: FP assay of CLIP dissociation from sDQ6; assay type: binding, human; details: 50 nM sDQ6-^488CLIP, sDM 0 to 2000 nM, 37°C, pH 5.0
How it was run: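 sDQ6 secreted by lentivirus-transduced 293T cells, purified by His-resin then anti-DQ affinity, and thrombin-cleaved overnight. It was loaded with Alexa 488-labelled CLIP (1:5) plus 100 nM sDM for 3 h at 37°C in pH 5.0 citrate-phosphate/NaCl/Tween buffer, then spin-desalted. 50 nM complex, 0–2000 nM sDM and 100 μM unlabelled CLIP1 were read by FP at 37°C. FP was normalised to free-peptide background; rate enhancement was expressed relative to no-DM rate.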

DQ8 βE86A = assay: Cell surface CLIP by flow cytometry, 293T cells expressing DQ8 βE86A mutant; assay type: cell-based, human; details: 293T + Ii, with vs without DM; βE86A disrupts two H-bonds; CLIP/DQ ratio
DQ8 [2] = assay: Cell surface CLIP by flow cytometry, 293T cells expressing DQ8; assay type: cell-based, human
How it was run: (§1)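 Human 293T cells (no endogenous Ii, DM or DQ) were lentivirally transduced with full-length DQ α/β (T2A-linked, GFP vector), Ii, and DM (mCherry vector). They were sorted for GFP, DQ and mCherry. Surface staining used PerCP-Cy5.5 Cer.CLIP1 and biotinylated SPVL3 anti-DQ with streptavidin-APC or -PE-Cy7. Gating was on matched GFP/mCherry levels. Read-outs were MFI and the CLIP/DQ MFI ratio with vs without DM, from 3 independent experiments, mean + SD.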

DQ8-2 [3] = assay: Peptide elution and HPLC-MS/MS, DQ8-2; set-up: species or system human; details: 293T DQ8-2+Ii+DM, 2 independent experiments
How it was run: (§2)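 About 1×10^9 sorted, stably transduced 293T cells expressing DQ+Ii or DQ+Ii+DM were lysed. DQ was captured with anti-DQ mAb SPVL3 on protein A beads. Bound peptides were eluted, separated by HPLC and sequenced by HPLC-MS/MS. Nested Ii-derived peptides were assigned to the CLIP1 core or the CLIP2 register. Results come from 2 independent experiments.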

DQ2 [4] = assay: Peptide elution and HPLC-MS/MS, DQ2; set-up: species or system human; details: 293T DQ2+Ii+DM, 2 independent experiments
How it was run: as §2

DQ1 [5] = assay: Peptide elution and HPLC-MS/MS, DQ1; set-up: species or system human
How it was run: as §2

DQ8 [6] = assay: Peptide elution and HPLC-MS/MS, DQ8; set-up: species or system human; details: 293T DQ8+Ii+DM, 2 independent experiments
How it was run: as §2

DQ2-8 [7] = assay: Peptide elution and HPLC-MS/MS, DQ2-8; set-up: species or system human; details: 293T DQ2-8+Ii+DM, 2 independent experiments
How it was run: as §2

DQ molecules = assay: Peptide elution and HPLC-MS/MS, several DQ molecules reported together; set-up: species or system human
How it was run: as §2

DQ1 [8] = assay: Cell surface CLIP by flow cytometry, 293T cells expressing DQ1; assay type: cell-based, human; details: 293T DQ1, even in the absence of DM, CerCLIP.1 mAb
How it was run: as §1

DQ2-8 [9] = assay: Cell surface CLIP by flow cytometry, 293T cells expressing DQ2-8 trans-dimer; assay type: cell-based, human
How it was run: as §1

DQ2 [10] = assay: Cell surface CLIP by flow cytometry, 293T cells expressing DQ2; assay type: cell-based, human
How it was run: as §1

DQ8-2 [11] = assay: Cell surface CLIP by flow cytometry, 293T cells expressing DQ8-2 trans-dimer; assay type: cell-based, human
How it was run: as §1

DQ6 [12] = assay: Peptide elution and HPLC-MS/MS, DQ6; set-up: species or system human; details: 293T DQ6+Ii+DM, 2 independent experiments
How it was run: as §2

DQ6 [13] = assay: Cell surface CLIP by flow cytometry, 293T cells expressing DQ6; assay type: cell-based, human; details: CerCLIP.1 mAb
How it was run: as §1

[14] = biological target: soluble recombinant HLA-DQ8 (human); assay: fluorescence polarisation
[15] = biological target: soluble recombinant HLA-DQ6 (human); assay: fluorescence polarisation

Molecule: DM: non-classical MHC protein HLA-DM catalyzing CLIP release and peptide exchange
DM sensitivity after Gly insertion at α53 of DQ2 [1]: restored DM sensitivity; also recorded: marked increase in DM-mediated rate enhancement in the dissociation of a DQ2 binding peptide | Change in DM sensitivity of DQ8 mutant (DQ8 βT89G): little change in DM sensitivity | DM editing of CLIP in T2 cells (DQ alleles in T2 cells): DQ2 and DQ2-8 were less sensitive to DM than DQ8 | Dissociation rate versus DM concentration (sDQ6): Peptide dissociation rates increased with increasing DM concentration; also recorded: rates appeared to saturate with increasing DM concentration | Change in DM sensitivity of DQ8 mutant (DQ8 βE86A): partially restore sensitivity to DM | Hierarchy of DM sensitivity among DQ molecules (DQ8 [2]; 293T DQ+Ii+DM, DQ8 compared with DQ2-8, DQ2, DQ8-2): DQ8 being the least sensitive, followed by DQ2-8, DQ2, and DQ8-2

Molecule: LPKPPKPVSKMRMATPLLMQA [CLIP1]
CLIP1 in peptide eluate, with DM (DQ8-2 [3]): detected | CLIP1 in peptide eluate, with DM (DQ2 [4]): detected | CLIP peptides in eluate, no DM (DQ1 [5]; 293T DQ1+Ii without DM): detected | CLIP peptides in eluate, with DM (DQ1 [5]; 293T DQ1+Ii+DM): not in samples co-expressing DM | CLIP1 in peptide eluate, with DM (DQ8 [6]): detected | CLIP1 in peptide eluate, with DM (DQ2-8 [7]): detected

Molecule: PSSGLGVTKQDLGPVPM [CLIPc, reference compound]
CLIPc detection in eluates (DQ molecules; DQ samples from 293T cells): detected by HPLC-MS/MS from all of the samples (DQ2, DQ2-8 and DQ8-2), except DQ8

Molecule: CLIP: Class II associated invariant chain peptide; Ii-derived, endogenous on DQ-expressing cells (Ac-VSK(Alexa Fluor 488)MRMATPLLMQ)
Cell surface CLIP level, no DM (DQ1 [8]): no detectable CLIP peptide | CLIP peptides eluted, no DM (DQ molecules; 293T DQ+Ii without DM, all DQ alleles, 2 independent experiments): prominently presented by all DQ alleles | Cell surface CLIP upon DM co-expression (DQ2-8 [9]; 293T DQ2-8+Ii+DM, CerCLIP.1 mAb, flow cytometry, 3 independent experiments): retain high levels of cell surface CLIP | Cell surface CLIP level, no DM (DQ2-8 [9]; 293T DQ2-8+Ii, absence of DM, CerCLIP.1 mAb, flow cytometry, MFI): high | Reduction in cell surface CLIP by DM (DQ2-8 [9]; 293T cells co-expressing DM with DQ2-8): little or no reduction in CLIP levels | DM editing of CLIP upon DM co-expression (DQ2 [10]; 293T DQ2+Ii+DM, CerCLIP.1 mAb, flow cytometry, 3 independent experiments): relatively resistant to DM editing | Cell surface CLIP level, no DM (DQ2 [10]; 293T DQ2+Ii, absence of DM, CerCLIP.1 mAb, flow cytometry, MFI): high | DM editing resistance relative to DQ8 and DQ2-8 (DQ2 [10]; 293T, DQ2): less striking | Cell surface CLIP upon DM co-expression (DQ8-2 [11]; 293T DQ8-2+Ii+DM, CerCLIP.1 mAb, flow cytometry, 3 independent experiments): retain high levels of cell surface CLIP | Cell surface CLIP level, no DM (DQ8-2 [11]; 293T DQ8-2+Ii, absence of DM, CerCLIP.1 mAb, flow cytometry, MFI): high | DM editing resistance relative to DQ8 and DQ2-8 (DQ8-2 [11]; 293T, DQ8-2 trans-dimer): less striking | CLIP in peptide eluate, with DM (DQ6 [12]): not detected | DM editing of CLIP in T2 cells (DQ alleles in T2 cells): consistent with those obtained with 293T cells | Cell surface CLIP upon DM co-expression (DQ6 [13]; 293T DQ6+Ii+DM, 3 independent experiments): complete loss of cell surface CLIP | Cell surface CLIP level, no DM (DQ6 [13]; 293T DQ6+Ii, absence of DM, MFI): high | Cell surface CLIP upon DM co-expression (DQ8 [2]; 293T DQ8+Ii+DM, CerCLIP.1 mAb, flow cytometry, 3 independent experiments): retain high levels of cell surface CLIP | Cell surface CLIP level, no DM (DQ8 [2]; 293T DQ8+Ii, absence of DM, CerCLIP.1 mAb, flow cytometry, MFI): high | Reduction in cell surface CLIP by DM (DQ8 [2]; 293T cells co-expressing DM with DQ8): little or no reduction in CLIP levels

intrinsic half-life of the complex [14]: 58 h | intrinsic half-life of the complex [15]: 7 h
Molecule: Ac-VSK(Alexa Fluor 488)MRMATPLLMQ [Alexa Fluor 488-labeled N-acetylated CLIP peptide]
